The values that follow come from ChEMBL document CHEMBL1154048, “Design, synthesis and pharmacological evaluation of new 1-[3-(4-arylpiperazin-1-yl)-2-hydroxy-propyl]-3,3-diphenylpyrrolidin-2-one derivatives with antiarrhythmic, antihypertensive, and alpha-adrenolytic activity” (Eur J Med Chem, 2009).

Calls of active or inactive are those of the source.

Experiment [1] has as its target T1, Adrenergic receptor alpha-2 (Rattus norvegicus, UniProt P22086+P19328+P22909).
T1 sequence (P22086 whole entry): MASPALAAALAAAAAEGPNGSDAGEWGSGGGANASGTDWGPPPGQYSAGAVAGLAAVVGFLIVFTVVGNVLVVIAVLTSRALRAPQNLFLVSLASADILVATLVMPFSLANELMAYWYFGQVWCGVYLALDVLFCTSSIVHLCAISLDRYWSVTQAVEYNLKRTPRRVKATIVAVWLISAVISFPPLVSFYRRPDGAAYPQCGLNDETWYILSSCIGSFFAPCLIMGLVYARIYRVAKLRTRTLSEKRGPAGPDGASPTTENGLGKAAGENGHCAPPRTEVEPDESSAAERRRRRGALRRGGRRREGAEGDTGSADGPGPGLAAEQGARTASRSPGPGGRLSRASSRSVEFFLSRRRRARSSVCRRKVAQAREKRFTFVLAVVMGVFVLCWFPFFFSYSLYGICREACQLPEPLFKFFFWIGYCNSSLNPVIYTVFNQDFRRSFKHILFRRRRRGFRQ
T1 sequence (P19328 whole entry): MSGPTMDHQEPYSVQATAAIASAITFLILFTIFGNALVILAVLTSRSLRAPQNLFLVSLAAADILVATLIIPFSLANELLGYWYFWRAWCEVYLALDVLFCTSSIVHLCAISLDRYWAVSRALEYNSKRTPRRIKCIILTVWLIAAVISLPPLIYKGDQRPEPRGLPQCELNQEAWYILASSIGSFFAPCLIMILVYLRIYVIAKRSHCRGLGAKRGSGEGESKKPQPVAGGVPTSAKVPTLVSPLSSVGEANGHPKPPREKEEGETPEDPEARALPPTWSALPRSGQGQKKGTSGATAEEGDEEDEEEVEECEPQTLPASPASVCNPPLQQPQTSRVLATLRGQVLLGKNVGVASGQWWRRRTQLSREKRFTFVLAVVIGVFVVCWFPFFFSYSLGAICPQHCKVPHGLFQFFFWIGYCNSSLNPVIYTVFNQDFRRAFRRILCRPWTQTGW
T1 sequence (P22909 whole entry): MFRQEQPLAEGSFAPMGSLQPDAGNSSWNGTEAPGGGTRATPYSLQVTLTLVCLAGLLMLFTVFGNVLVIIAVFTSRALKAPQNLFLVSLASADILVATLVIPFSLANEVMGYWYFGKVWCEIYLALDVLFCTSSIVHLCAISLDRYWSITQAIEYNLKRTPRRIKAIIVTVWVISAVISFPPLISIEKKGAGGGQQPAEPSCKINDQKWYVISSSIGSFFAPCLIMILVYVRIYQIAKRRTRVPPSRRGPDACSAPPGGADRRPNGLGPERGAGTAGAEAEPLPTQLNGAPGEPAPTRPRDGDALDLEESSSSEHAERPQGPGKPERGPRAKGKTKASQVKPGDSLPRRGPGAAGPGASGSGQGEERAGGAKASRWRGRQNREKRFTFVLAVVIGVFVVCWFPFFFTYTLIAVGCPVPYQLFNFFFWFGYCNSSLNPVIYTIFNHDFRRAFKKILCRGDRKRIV
Kind of experiment: Displacement of [3H]clonidine from alpha2 adrenergic receptor in rat cerebral cortex by liquid scintillation counting. Format: tissue-based. An outline of the steps:
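Rat cerebral cortex membranes were prepared in ice-cold 50 mM Tris–HCl pH 7.6 (20 000 × g, 20 min, 0–4 °C, washed twice). They were incubated with [3H]clonidine 2 nM and seven to eight compound concentrations (10^-11–10^-4 M), with excess unlabelled clonidine defining nonspecific binding. Samples were glass-fiber filtered and counted by liquid scintillation, in duplicate. Ki was calculated by Cheng–Prusoff.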

For experiment [2], the system named is Rattus norvegicus. Put plainly: Antiarrhythmic activity against adrenaline-induced arrhythmia in iv dosed rat assessed as inhibition of cardiac rhythm disturbance administered 15 mins before adrenaline challenge. Format: functional. To be noted: Heart. Put shortly: (§1)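 Rats anaesthetized with thiopental 60 mg/kg ip received the compound i.v. 15 min before an i.v. adrenaline challenge. Rhythm disturbances were recorded for 15 min after adrenaline. Activity was defined as absence of premature beats and inhibition of disturbances versus controls. ED50 values, with confidence limits, were derived by Litchfield–Wilcoxon from three groups of six animals.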

Experiment [3] concerns Rattus norvegicus. Kind of experiment: Antiarrhythmic activity against adrenaline-induced arrhythmia in iv dosed rat assessed as reduction in mortality rate administered 15 mins before adrenaline challenge. Format: functional, organism-based. To be noted: Heart. Put shortly:
as §1

Experiment [4] concerns Rattus norvegicus. Kind of experiment: Antiarrhythmic activity against adrenaline-induced arrhythmia in iv dosed rat assessed as reduction in supraventricular extrasystole administered 15 mins before adrenaline challenge. Format: functional, organism-based. To be noted: Heart. An outline of the steps:
as §1

Experiment [5] has as its system Rattus norvegicus. Kind of experiment: Antiarrhythmic activity against adrenaline-induced arrhythmia in iv dosed rat assessed as reduction in ventricular extrasystole administered 15 mins before adrenaline challenge. Conditions: Heart. The format is functional, organism-based. An outline of the steps: as §1
The test system of experiment [6] is Rattus norvegicus. Kind of experiment: Antiarrhythmic activity against adrenaline-induced arrhythmia in iv dosed rat assessed as reduction in bigeminy administered 15 mins before adrenaline challenge. Format: functional, organism-based. Conditions: Heart. Put shortly: as §1
The species entered for experiment [7] is Rattus norvegicus. Put plainly: Hypotensive activity in Wistar rat assessed as reduction in epinephrine-induced systolic blood pressure response. Format: functional, organism-based. Conditions: Artery. An outline of the steps: (§2)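 In anaesthetized rats, pressor responses were evoked by i.v. epinephrine, norepinephrine or methoxamine. Blood pressure was recorded through a heparin-saline-filled cannula in the carotid artery.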

The species named for experiment [8] is Rattus norvegicus. Put plainly: Hypotensive activity in Wistar rat assessed as reduction in norepinephrine-induced systolic blood pressure response. The format is functional, organism-based. To be noted: Artery. An outline of the steps: as §2
The species entered for experiment [9] is Rattus norvegicus. Kind of experiment: Hypotensive activity in Wistar rat assessed as reduction in methoxamine-induced systolic blood pressure response. Format: functional, organism-based. Conditions: Artery. Put shortly:
as §2

Experiment [10] relates to Rattus norvegicus. Put plainly: Hypotensive activity in normotensive Wistar rat assessed as diastolic blood pressure at 2.5 mg/kg, iv after 30 mins (Rvb=107.2 +/- 7.3 mmHg). Format: functional, Artery.
Experiment [11] has as its system Rattus norvegicus. Put plainly: Hypotensive activity in normotensive Wistar rat assessed as systolic blood pressure at 5 mg/kg, iv after 30 mins (Rvb=140.5 +/- 1.1 mmHg). Format: functional, Artery.
Experiment [12] relates to Rattus norvegicus. Kind of experiment: Hypotensive activity in normotensive Wistar rat assessed as diastolic blood pressure at 5 mg/kg, iv after 10 mins (Rvb=125.5 +/- 0.6 mmHg). Format: functional, Artery.
Experiment [13] concerns Rattus norvegicus. Kind of experiment: Hypotensive activity in Wistar rat assessed as reduction in epinephrine-induced blood pressure response at 5 mg/kg. The format is functional, organism-based. Set-up: dose 5 mg/kg. An outline of the steps: as §2
For experiment [14], the system named is Rattus norvegicus. Put plainly: Hypotensive activity in Wistar rat assessed as reduction in norepinephrine-induced blood pressure response at 5 mg/kg. Format: functional, organism-based. Set-up: dose 5 mg/kg. Put shortly: as §2
Experiment [15] deals with Rattus norvegicus. Kind of experiment: Hypotensive activity in Wistar rat assessed as reduction in methoxamine-induced pressure response at 5 mg/kg. The format is functional, organism-based. More on the design: dose 5 mg/kg. Put shortly: as §2
For experiment [16], the system named is Rattus norvegicus. Kind of experiment: Antiarrhythmic activity against adrenaline-induced arrhythmia in rat assessed as reduction in reflex bradycardia at 5 mg/kg, iv administered 15 mins before adrenaline challenge. The format is functional, organism-based. Set-up: dose 5 mg/kg. To be noted: Heart. An outline of the steps:
(§3)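 Rats anaesthetized with thiopental 60 mg/kg ip were dosed i.v. 15 min before an i.v. adrenaline challenge. Cardiac rhythm disturbances (bradycardia, extrasystoles, bigeminy, blocks) were recorded for 15 min after adrenaline and compared with controls.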

Experiment [17] has as its system Rattus norvegicus. Kind of experiment: Antiarrhythmic activity against adrenaline-induced arrhythmia in rat assessed as reduction in supraventricular extrasystole at 5 mg/kg, iv administered 15 mins before adrenaline challenge. Format: functional, organism-based. Set-up: dose 5 mg/kg. To be noted: Heart. Put shortly: as §3
The test system of experiment [18] is Rattus norvegicus. Kind of experiment: Antiarrhythmic activity against adrenaline-induced arrhythmia in rat assessed as reduction in ventricular extrasystole at 5 mg/kg, iv administered 15 mins before adrenaline challenge. The format is functional, organism-based. More on the design: dose 5 mg/kg. To be noted: Heart. An outline of the steps: as §3
The subject of experiment [19] is Rattus norvegicus. Kind of experiment: Antiarrhythmic activity against adrenaline-induced arrhythmia in rat assessed as reduction in bigeminy at 5 mg/kg, iv administered 15 mins before adrenaline challenge. Format: functional, organism-based. Set-up: dose 5 mg/kg. To be noted: Heart. Put shortly:
as §3

In experiment [20] the test system is Rattus norvegicus. Kind of experiment: Antiarrhythmic activity against adrenaline-induced arrhythmia in rat assessed as reduction in cardiac block at 5 mg/kg, iv administered 15 mins before adrenaline challenge. To be noted: Heart. Set-up: dose 5 mg/kg. The format is functional, organism-based. Put shortly: as §3

In turn, `Cl.Cl.O=C1N(CC(O)CN2CCN(c3ccccc3C(F)(F)F)CC2)CCC1(c1ccccc1)c1ccccc1` (stereo unspecified) had a pKi in [1] of 5.29. Besides, the ED50 in the experiment with Rattus norvegicus [2] came to 3.9 mg/kg. Further, the result with Rattus norvegicus [3], with Rattus norvegicus [4], in the experiment with Rattus norvegicus [5] and in the experiment on Rattus norvegicus [6] was Active. Besides, the result in the experiment listed under Rattus norvegicus [7], in the experiment filed under Rattus norvegicus [8] and in the experiment filed under Rattus norvegicus [9] was inactive.

`COc1ccc(N2CCN(CC(O)CN3CCC(c4ccccc4)(c4ccccc4)C3=O)CC2)cc1.Cl.Cl` (stereo unspecified): in experiment [1], the negative logarithm of the Ki (pKi) came out at 6. Moreover, in the experiment on Rattus norvegicus [10], the Activity came to 88.2 mmHg. Besides, the result in the experiment listed under Rattus norvegicus [7], in the experiment filed under Rattus norvegicus [8] and in the experiment filed under Rattus norvegicus [9] was inactive.

In experiment [1], `Cl.Cl.O=C1N(CC(O)CN2CCN(c3ccccc3)CC2)CCC1(c1ccccc1)c1ccccc1` (stereo unspecified) returned a pKi of 6.64. Further, in the experiment on Rattus norvegicus [2], the ED50 came out at 1.9 mg/kg. Also, the Activity amounted to 129 mmHg with Rattus norvegicus [11] and 118.6 mmHg in the experiment on Rattus norvegicus [12]. In addition, the outcome in the experiment on Rattus norvegicus [13], with Rattus norvegicus [14], with Rattus norvegicus [15], in the experiment with Rattus norvegicus [3], in the experiment on Rattus norvegicus [4] and with Rattus norvegicus [5] was Active. Also, the outcome in the experiment on Rattus norvegicus [6] was Active.

The molecule `Cc1ccccc1N1CCN(CC(O)CN2CCC(c3ccccc3)(c3ccccc3)C2=O)CC1.Cl.Cl` (stereo unspecified) displayed a pKi in experiment [1] of 6.51. Moreover, the ED50 with Rattus norvegicus [2] was found to be 1.4 mg/kg. Also, the outcome in the experiment on Rattus norvegicus [16], with Rattus norvegicus [17], in the experiment on Rattus norvegicus [18], with Rattus norvegicus [19], in the experiment with Rattus norvegicus [20] and in the experiment with Rattus norvegicus [13] was Active. The outcome with Rattus norvegicus [14], in the experiment with Rattus norvegicus [15] and with Rattus norvegicus [3] was Active.

In [1], `COc1ccccc1N1CCN(CC(O)CN2CCC(c3ccccc3)(c3ccccc3)C2=O)CC1.Cl.Cl` (stereo unspecified) gave a negative-log Ki (pKi) of 6.68. Also, in the experiment on Rattus norvegicus [2], the ED50 is 2.05 mg/kg. The result in the experiment on Rattus norvegicus [13], with Rattus norvegicus [14], in the experiment with Rattus norvegicus [15], in the experiment with Rattus norvegicus [3], in the experiment with Rattus norvegicus [4] and with Rattus norvegicus [5] was Active. For the same molecule, in the experiment with Rattus norvegicus [6], the outcome was Active.

The molecule `CCOc1ccccc1N1CCN(CC(O)CN2CCC(c3ccccc3)(c3ccccc3)C2=O)CC1.Cl.Cl` (stereo unspecified) registered a pKi in experiment [1] of 6.38. In addition, the ED50 in the experiment with Rattus norvegicus [2] was 1.1 mg/kg. Moreover, the result with Rattus norvegicus [16], with Rattus norvegicus [17], in the experiment on Rattus norvegicus [18], with Rattus norvegicus [19], in the experiment on Rattus norvegicus [20] and in the experiment with Rattus norvegicus [13] was Active. The result in the experiment on Rattus norvegicus [14], in the experiment on Rattus norvegicus [15] and in the experiment with Rattus norvegicus [3] was Active.
